Active and inactive are the calls of the source. No cut-off for these calls is given here. Where a SMILES comes first, the peptide text is derived from it. The star is where a group is joined. X1 = COC(=O)[C@H](Cc1ccc(Oc2no[n+]([O-])c2S(=O)(=O)c2ccccc2)cc1)NC(=O)CCCc1cn(CC(=O)*)nn1
Key:
Escherichia coli [1] = experiment: Antibiofilm activity against Escherichia coli ATCC 8099 assessed as inhibition of biofilm formation at 100 uM incubated for 12 hrs in presence of NO scavenger PTIO by crystal violet staining assay relative to control; assay type: functional, organism-based
Staphylococcus aureus [2] = experiment: Induction of NO release in Staphylococcus aureus ATCC 6538 at 10 uM incubated for 4 hrs by Griess assay; assay type: functional, organism-based
In short: (§1)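 Bacteria (10⁸ cfu/mL in saline) incubated with compound at 10 µM for 4 h at 37 °C, 5% CO₂. Cells were centrifuged and lysed, and the lysate centrifuged at 10,000 g for 5 min. Nitrite in the supernatant was measured by Griess reagent at 540 nm against a NaNO₂ standard curve.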

Staphylococcus aureus [3] = experiment: Antibiofilm activity against Staphylococcus aureus ATCC 6538 assessed as inhibition of biofilm formation at 100 uM incubated for 12 hrs by crystal violet staining assay relative to control; assay type: functional
In short: (§2)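 Bacterial culture (10⁸ cfu/mL) grown 24 h in 96-well plates, then washed 3× with saline. Wells were incubated 12 h with test compound in TSB. Biofilm was fixed with methanol 15 min and stained with 1% crystal violet 5 min at room temperature. Dye was solubilized in ethanol for 30 min at 37 °C and OD read at 600 nm. Compared with vehicle control; mean ± S.D., n = 3.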

Staphylococcus aureus [4] = experiment: Antibiofilm activity against Staphylococcus aureus ATCC 6538 assessed as dispersion of formed biofilms at 100 uM incubated for 12 hrs by scanning electron microscopy; assay type: functional, organism-based
In short: (§3)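 Bacteria (10⁸ cfu/mL) grown on silicon slices in TSB for 24 h. Medium was removed and slices washed 3× with saline. Slices were then incubated 12 h in TSB containing test compound at 100 µM, or TSB alone. Slices were gold-sputtered and imaged by cold field emission SEM.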

Staphylococcus aureus [5] = experiment: Antibiofilm activity against Staphylococcus aureus ATCC 6538 assessed as inhibition of continuous biofilm growth at 100 uM measured every 15 mins for 9 hrs by biofilm dynamic detection assay; assay type: functional, organism-based
In short: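 S. aureus (10⁸ cfu/mL in TSB) grown one day at 37 °C, 5% CO₂ on a real-time impedance cell analyzer to form biofilm. After saline washes (3×), medium containing compound at 100 µM was added. Biofilm index was recorded every 15 min for 9 h, blank-subtracted and normalized (lowest point 0, highest 1).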

Staphylococcus aureus [6] = experiment: Antimicrobial activity against Staphylococcus aureus ATCC 6538 incubated for 20 hrs by microdilution assay; assay type: functional
Escherichia coli [7] = experiment: Antibiofilm activity against Escherichia coli ATCC 8099 assessed as inhibition of biofilm formation at 100 uM incubated for 12 hrs by crystal violet staining assay relative to control; assay type: functional; in short: as §2
Escherichia coli [8] = experiment: Antimicrobial activity against Escherichia coli ATCC 8099 incubated for 20 hrs by microdilution assay; assay type: functional
Staphylococcus aureus [9] = experiment: Antibacterial activity against Staphylococcus aureus ATCC 6538 assessed as killing of living planktonic bacterial cells in supernatant at 100 uM incubated for 12 hrs by OD measurement
Escherichia coli [10] = experiment: Antibiofilm activity against Escherichia coli ATCC 8099 assessed as dispersion of formed biofilms at 100 uM incubated for 12 hrs by scanning electron microscopy; assay type: functional, organism-based; in short: as §3
Staphylococcus aureus [11] = experiment: Antibiofilm activity against Staphylococcus aureus ATCC 6538 assessed as decrease in living bacterial cells in biofilm on bottom of confocal dish at 100 uM incubated for 12 hrs by live-cell fluorescence staining assay; assay type: functional
In short: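 S. aureus (10⁸ cfu/mL, 2 mL) cultured one day at 37 °C, 5% CO₂ in confocal dishes, then washed 3× with saline. TSB with compound at 100 µM was added for 12 h. The dish was washed and live-cell fluorescence stained for 15 min. Bottom biofilm was imaged by 3D confocal microscopy.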

Staphylococcus aureus [12] = experiment: (§4) Antibiofilm activity against Staphylococcus aureus ATCC 6538 infected in mouse assessed as reduction in bacterial infection by measuring colony counts at 0.25 umol/kg, sc administered every 12 hrs for 3 days by plate colony counting assay (reference value: 6.40 +/- 0.28); assay type: functional; conditions: dose 0.25 µmol/kg
Staphylococcus aureus [13] = experiment: Antibiofilm activity against Staphylococcus aureus ATCC 6538 assessed as inhibition of biofilm formation at 100 uM incubated for 12 hrs in presence of NO scavenger PTIO by crystal violet staining assay relative to control; assay type: functional, organism-based
Escherichia coli [14] = experiment: Induction of NO release in Escherichia coli ATCC 8099 at 10 uM incubated for 4 hrs by Griess assay; assay type: functional, organism-based; in short: as §1
Staphylococcus aureus [15] = experiment: Induction of NO release in CDNB-pretreated Staphylococcus aureus ATCC 6538 at 10 uM incubated for 4 hrs by Griess assay; assay type: functional, organism-based
In short: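 S. aureus (10⁸ cfu/mL in saline) pretreated with 100 µM CDNB for 0.5 h at 37 °C, then pelleted. Cells were incubated with compound at 10 µM in saline for 4 h. After lysis, nitrite was quantified by Griess reagent at 540 nm against a NaNO₂ standard curve.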

Staphylococcus aureus [16] = experiment: as §4, with “days co-treated with 0.25 umol/kg NO scavenger PTIO” for “days”; assay type: functional; conditions: dose 0.25 µmol/kg
Cell membrane [17] = experiment: Induction of cell membrane rupture in Escherichia coli […] ATCC 8099 at 200 uM incubated for 60 mins by scanning electron microscopy; assay type: subcellular
In short: (§5)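 Bacteria incubated in TSB alone or TSB with compound at 200 µM for 60 min. Cells were pelleted, fixed in 4% paraformaldehyde, dropped onto silicon slices, gold-sputtered and imaged by cold field emission SEM.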

Cell membrane [18] = experiment: Induction of cell membrane rupture in Staphylococcus aureus ATCC 6538 assessed as induction of cell content spillage at 200 uM incubated for 60 mins by scanning electron microscopy; in short: as §5
[19] = Toxicity in rat assessed as effect on blood as effect on blood pressure at 0.172 umol/kg, sc measured after 6 hrs post dose by non-invasive blood pressure monitoring; assay type: organism-based; conditions: in vivo, dose 0.172 µmol/kg
In short: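 Healthy rats given a single sc dose of 0.172 µmol/kg in aqueous solution, with saline as control. Tail-artery blood pressure measured non-invasively at 0, 1, 3 and 6 h.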

Cell membrane [20] = experiment: Induction of cell membrane rupture in Staphylococcus aureus ATCC 6538 at 200 uM incubated for 60 mins by scanning electron microscopy; in short: as §5
Erythrocyte = experiment: Induction of hemolysis in mouse erythrocytes incubated for 3 hrs; assay type: cell-based
In short: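 2% erythrocyte suspension from mouse blood, mixed with sample in 0.9% NaCl. Controls were saline (negative) and water (positive). Incubated 3 h at 37 °C, 5% CO₂; hemolysis degree calculated by standard curve. Dose-dependent series; HC₅₀ derived.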

Staphylococcus aureus [21] = experiment: Antibiofilm activity against Staphylococcus aureus ATCC 6538 infected in mouse assessed as reduction in bacterial inflammation in vicinity tissues of implanted site at 0.25 umol/kg, sc administered every 12 hrs for 3 days by H and E staining based assay; assay type: functional, organism-based; conditions: dose 0.25 µmol/kg
In short: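 Mouse PDMS-implant S. aureus biofilm model dosed 0.25 µmol/kg sc in 5% DMSO/saline every 12 h for 3 days. Muscle tissue near the implant site was fixed 24 h, paraffin-embedded, sectioned and H&E stained to assess bacterial spread.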

Staphylococcus aureus [22] = experiment: Antibiofilm activity against Staphylococcus aureus ATCC 6538 infected in mouse assessed as reduction in skin ulceration near implanted site at 0.25 umol/kg, sc administered every 12 hrs for 3 days; assay type: functional, organism-based; conditions: dose 0.25 µmol/kg
In short: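 Mouse PDMS-implant S. aureus biofilm model (biofilm-coated slices placed subcutaneously in the back). Dosing was 0.25 µmol/kg sc in 5% DMSO/saline every 12 h for 3 days. Skin at the implant site was photographed every 12 h after implantation for ulceration.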

Cell membrane [23] = experiment: Induction of cell membrane rupture in Escherichia coli ATCC 8099 assessed as induction of cell content spillage at 200 uM incubated for 60 mins by scanning electron microscopy; in short: as §5
Staphylococcus aureus [24] = experiment: Antibiofilm activity against Staphylococcus aureus ATCC 6538 assessed as inhibition of continuous biofilm growth at 100 uM incubated for 1-2 hrs by biofilm dynamic detection assay; assay type: functional, organism-based; conditions: time hrs 1-2
In short: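 S. aureus biofilm grown 24 h at 37 °C, 5% CO₂ from 10⁸ cfu/mL in TSB while impedance was recorded in real time (xCELLigence RTCA). Supernatant removed, saline-washed three times, then compound added at 100 µM in TSB. Biofilm index read every 15 min for 9 h, blank subtracted and normalised 0–1, compared with TSB control.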

| MIC (Staphylococcus aureus [6]) [µM] | MIC (Escherichia coli [8]) [µM] | Molecule | inhibition (Escherichia coli [1]) | Activity (Staphylococcus aureus [2]) | inhibition at 100 µM (Staphylococcus aureus [3]) [%] | Activity (Staphylococcus aureus [4]) | inhibition (Staphylococcus aureus [5]) | inhibition at 100 µM (Escherichia coli [7]) [%] | Activity (Staphylococcus aureus [9]) | Activity (Escherichia coli [10]) | inhibition (Staphylococcus aureus [11]) | Activity (Staphylococcus aureus [12]) [log10CFU] | inhibition (Staphylococcus aureus [13]) | Activity (Escherichia coli [14]) | inhibition (Staphylococcus aureus [21]) | inhibition (Staphylococcus aureus [24]) | further results |
| --- | --- | --- | --- | --- | --- | --- | --- | --- | --- | --- | --- | --- | --- | --- | --- | --- | --- |
| > 50 | > 50 | COC(=O)[C@@H](N)Cc1ccc(Oc2no[n+]([O-])c2S(=O)(=O)c2ccccc2)cc1 | inactive | Active | 44.4 | Active | inactive | 81.2 | inactive | Active | Active | 4.91 | inactive | Active |  |  |  |
| > 50 | > 50 | CC[C@H](C)[C@H](NC(=O)[C@H](CCCCN)NC(=O)[C@H](CC(C)C)NC(=O)[C@H](C)NC(=O)CNC(=O)[C@H](CC(N)=O)NC(=O)[C@H](CC(C)C)NC(=O)[C@@H](NC(=O)[C@H](CCCCN)NC(=O)[C@H](CCCCN)NC(=O)[C@H](Cc1c[nH]c2ccccc12)NC(=O)[C@H](Cc1ccccc1)NC(=O)[C@H](CCCCN)NC(=O)[C@H](CCCNC(=N)N)NC(=O)[C@H](CCCNC(=N)N)NC(=O)[C@@H](NC(=O)Cn1cc(CCCC(=O)N[C@@H](Cc2ccc(Oc3no[n+]([O-])c3S(=O)(=O)c3ccccc3)cc2)C(=O)OC)nn1)[C@@H](C)O)C(C)C)C(=O)N[C@@H](C)C(=O)N1CCC[C@H]1C(=O)N[C@@H](Cc1ccccc1)C(=O)N[C@@H](CC(C)C)C(=O)N[C@@H](CC(C)C)C(=O)NCC(=O)O (X1-TRRKFWKKVLNGALKIAPFLLG-OH) | inactive | Active | 64.1 | Active | Active | 80.9 | Active | Active |  | 4.54 | inactive | Active | Active |  | Activity (Staphylococcus aureus [15]): inactive; Activity (Staphylococcus aureus [16]): 5.92 log10CFU; Activity (Cell membrane [17]): Active; Activity (Cell membrane [18]): Active; Activity [19]: Non-Toxic; Activity (Cell membrane [20]): Active; IC50 (Erythrocyte): > 380 µM; Activity (Staphylococcus aureus [22]): Active; inhibition at 100 µM (Staphylococcus aureus [11]): 100%; Activity (Cell membrane [23]): Active |
|  |  | CC(=O)OCC1=C(C(=O)O)N2C(=O)[C@@H](NC(=O)CCC[C@@H](N)C(=O)O)[C@H]2SC1 [CEPHALOSPORIN C] |  |  |  |  |  |  |  |  | inactive | 4.97 |  |  | Active | Active |  |
| > 50 | > 50 | H-TRRKFWKKVLNGALKIAPFLLG-OH |  |  |  | inactive |  |  |  | inactive | Active | 5.4 |  |  | Active | Active | inhibition (Staphylococcus aureus [3]): inactive; inhibition (Escherichia coli [7]): inactive |
